{"data": "Measurements from different studies", "note": "Lines come from different studies, so protocols differ. pIC50: −log10 of the molar value."}
{"SMILES": "CCOC(=O)C=c1[nH]c(=O)c(=Cc2cn(-c3ccccc3)nc2-c2ccc(C)cc2)s1", "organism": "Bacillus subtilis", "assay": "microbial growth, well diffusion", "setting": "100000 µg/mL", "measurement": "inhibition zone", "result": "13 mm"}
{"SMILES": "CCOC(=O)c1nc2ccccc2c(=O)n1Cc1cn(-c2ccc(C)cc2)nn1", "organism": "Nakaseomyces glabratus", "assay": "microbial growth, broth dilution", "test system": "ATCC90030", "setting": "24 h", "measurement": "IC50", "result": "8.4 µg/mL"}
{"SMILES": "CCCCCCC/C=C/C(=O)N1C(=O)/C(=C(\\O)c2ccc(F)cc2)C(=O)C1CC(C)C (centres unmarked)", "organism": "Proteus vulgaris", "assay": "microbial growth", "test system": "ATCC33420", "measurement": "MIC", "result": "> 200 µg/mL"}
{"SMILES": "CCOC(=O)c1nc2ccccc2c(=O)n1Cc1cn(-c2ccccc2Cl)nn1", "organism": "Nakaseomyces glabratus", "assay": "microbial growth, broth dilution", "test system": "ATCC90030", "setting": "24 h", "measurement": "IC50", "result": "183 µg/mL"}
{"SMILES": "Cc1c(NN=C2SC(C(C#N)=Cc3ccc(Cl)cc3)=NC2=O)c(=O)n(-c2ccccc2)n1C", "organism": "Bacillus subtilis", "assay": "microbial growth, well diffusion", "setting": "100000 µg/mL", "measurement": "inhibition zone", "result": "17 mm"}
{"SMILES": "CC1(C)S[C@@H]2[C@H](NC(=O)[C@H](N)c3ccccc3)C(=O)N2[C@H]1C(=O)O", "organism": "Listeria monocytogenes", "assay": "microbial growth, agar dilution", "setting": "26.93 µM", "measurement": "inhibition", "result": "100%"}
{"SMILES": "CCOC(=O)c1nc2ccccc2c(=O)n1Cc1cn(-c2ccccc2OC)nn1", "organism": "Nakaseomyces glabratus", "assay": "microbial growth, broth dilution", "test system": "ATCC90030", "setting": "24 h", "measurement": "IC50", "result": "81.8 µg/mL"}
{"SMILES": "O=C1NC(=S)S/C1=C\\c1c2ccccc2c(-c2ccc(N(c3ccccc3)c3ccccc3)cc2)c2ccccc12", "organism": "Bacillus subtilis", "assay": "microbial killing, broth dilution", "test system": "ATCC6633", "measurement": "MBC", "result": "> 1000 µg/mL"}
{"SMILES": "CCOC(=O)c1nc2ccccc2c(=O)n1Cc1cn(-c2ccc([N+](=O)[O-])cc2)nn1", "organism": "Nakaseomyces glabratus", "assay": "microbial growth, broth dilution", "test system": "ATCC90030", "setting": "24 h", "measurement": "IC50", "result": "316 µg/mL"}
{"SMILES": "Cc1c(NN=C2SC(C(C#N)=Cc3ccccc3)=NC2=O)c(=O)n(-c2ccccc2)n1C", "organism": "Bacillus subtilis", "assay": "microbial growth, well diffusion", "setting": "100000 µg/mL", "measurement": "inhibition zone", "result": "17 mm"}
{"SMILES": "O=C1NC(=S)S/C1=C\\c1ccc(-c2ccc(N(c3ccccc3)c3ccccc3)cc2)c2ccccc12", "organism": "Bacillus subtilis", "assay": "microbial killing, broth dilution", "test system": "ATCC6633", "measurement": "MBC", "result": "> 1000 µg/mL"}
{"SMILES": "N=C(NCCCCCCNC(=N)NC(=N)Nc1ccc(Cl)cc1)NC(=N)Nc1ccc(Cl)cc1", "organism": "Acanthamoeba polyphaga", "assay": "parasite growth, resazurin", "setting": "96 h", "measurement": "pIC50", "result": 5.03}
{"SMILES": "C[C@@H]1[C@H](O)[C@@H](C)/C=C/C=C/C=C/C=C/C=C/C=C/C=C/[C@H](O[C@@H]2O[C@H](C)[C@@H](O)[C@H](N)[C@@H]2O)C[C@@H]2O[C@](O)(C[C@@H](O)C[C@@H](O)[C@H](O)CC[C@@H](O)C[C@@H](O)CC(=O)O[C@H]1C)C[C@H](O)[C@H]2C(=O)O", "organism": "Nakaseomyces glabratus", "assay": "microbial killing", "test system": "ATCC90030", "measurement": "MFC", "result": "1.35 µM"}
{"SMILES": "C[C@@H](c1ncncc1F)[C@](O)(Cn1cncn1)c1ccc(F)cc1F", "organism": "Acanthamoeba polyphaga", "assay": "parasite growth, resazurin", "setting": "7 days", "measurement": "pIC50", "result": 4.26}
{"SMILES": "Cc1c(NC(=O)CC2=NC(=O)CS2)c(=O)n(-c2ccccc2)n1C", "organism": "Bacillus subtilis", "assay": "microbial killing, broth dilution", "measurement": "MBC", "result": "2 µg/mL"}
{"SMILES": "CCCCCCC/C=C/C(=O)N1C(=O)/C(=C(/C)O)C(=O)C1CO (centres unmarked)", "organism": "Proteus vulgaris", "assay": "microbial growth", "test system": "ATCC33420", "measurement": "MIC", "result": "> 200 µg/mL"}
{"SMILES": "CCOC(=O)c1nc2ccccc2c(=O)n1Cc1cn(-c2ccc(C(=O)O)cc2)nn1", "organism": "Nakaseomyces glabratus", "assay": "microbial growth, broth dilution", "test system": "ATCC90030", "setting": "24 h", "measurement": "IC50", "result": "87.7 µg/mL"}
{"SMILES": "C[C@@H]1[C@H](O)[C@@H](C)/C=C/C=C/C=C/C=C/C=C/C=C/C=C/[C@H](O[C@@H]2O[C@H](C)[C@@H](O)[C@H](N)[C@@H]2O)C[C@@H]2O[C@](O)(C[C@@H](O)C[C@@H](O)[C@H](O)CC[C@@H](O)C[C@@H](O)CC(=O)O[C@H]1C)C[C@H](O)[C@H]2C(=O)O", "organism": "Cryptococcus neoformans", "assay": "microbial killing", "test system": "ATCC90113", "measurement": "MFC", "result": "1.5 µg/mL"}
{"SMILES": "N#CC(=Cc1ccccc1O)C1=NC(=O)C(=Cc2cn(-c3ccccc3)nc2-c2ccccc2)S1", "organism": "Bacillus subtilis", "assay": "microbial growth, well diffusion", "setting": "100000 µg/mL", "measurement": "inhibition zone", "result": "25 mm"}
{"SMILES": "O=C(O)c1nc2ccccc2c(=O)n1Cc1cn(-c2cccc(Cl)c2)nn1", "organism": "Nakaseomyces glabratus", "assay": "microbial growth, broth dilution", "test system": "ATCC90030", "setting": "24 h", "measurement": "IC50", "result": "278 µg/mL"}
